Activity calls are given as the source filed them. The calls are words filed in the database; no cut-off is given here.
What was measured:
Escherichia coli = experiment: Antimicrobial activity against Escherichia coli ATCC 25922 after 12 hrs by micro broth dilution method; type: functional, organism-based
Outline: (§1)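 Micro broth dilution: compound stock serially diluted with 50% DMSO (final volume 200 μL), inoculated with 2 μL of 10^8 cf/mL culture, incubated 37 °C for 12 h. Clear wells and the next dilutions plated on nutrient agar, incubated 37 °C for 12 h. MIC taken as the dilution that inhibited growth.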

U-251 = experiment: Cytotoxicity against human U251 cells after 72 hrs by sulforhodamine B assay; type: functional, cell-based; details: U-251, 72 h
Outline: (§2)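 SRB assay. C6 and U251 in DMEM with 10% FBS, SHG44 in RPMI-1640, all at 37 °C, 5% CO2. Cells adhered 24 h, then were exposed to a range of concentrations for 72 h. Fixed in cold 50% TCA at 4 °C for 1 h, stained with 0.4% SRB for 10 min, rinsed with 1% acetic acid. Dye dissolved in 10 mM Tris, OD read at 515 nm. Viability taken as treated/control OD; IC50 by logistic fit; n = 5.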

U-87 MG [1] = experiment: Cytotoxicity against human U87MG cells after 72 hrs by sulforhodamine B assay; type: functional, cell-based, U-87MG ATCC; outline: as §2
C6 = experiment: Cytotoxicity against rat C6 cells after 72 hrs by sulforhodamine B assay; type: functional, cell-based; details: C6, 72 h; outline: as §2
Candida albicans = experiment: Antimicrobial activity against Candida albicans after 12 hrs by micro broth dilution method; type: functional, organism-based; outline: as §1
Staphylococcus aureus = experiment: Antimicrobial activity against methicillin-resistant Staphylococcus aureus ATCC 43300 after 12 hrs by micro broth dilution method; type: functional, organism-based
Outline: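 Test compounds serially diluted in 50% DMSO in broth microdilution plates. Each well received 2 μL of a 10^8 cf/mL culture, then incubated at 37 °C for 12 h overnight and read by eye. Clear wells and the next dilutions were plated on nutrient agar for 12 h at 37 °C. MIC was taken as the growth-inhibiting dilution. Gentamicin served as positive control.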

[2] = Cytotoxicity against human SHG44 cells after 72 hrs by sulforhodamine B assay; type: functional, cell-based; details: SHG-44, 72 h; outline: as §2
U-87 MG [3] = experiment: Cell cycle arrest in human U87MG cells assessed as accumulation at S phase at 4.4 uM after 12 hrs by propidium iodide staining based flow cytometric method (reference value: 32.49%); type: functional, U-87MG ATCC
U-87 MG [4] = experiment: Induction of apoptosis in human U87MG cells assessed as increase in total apoptotic cells at 2.2 uM after 24 hrs by annexin-V-FITC/propidium iodide staining based flow cytometric method relative to control; type: functional, U-87MG ATCC
Outline: (§3)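 U87MG cells were exposed for 24, 48 or 72 h, and 1 × 10^6 cells were harvested and washed in cold PBS. They were stained in binding buffer with annexin V-FITC and PI for 15 min at room temperature. Flow cytometry used 488 nm excitation with emission at 530/575 nm. Early plus late apoptotic cells were summed, and the untreated control was subtracted.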

U-87 MG [5] = experiment: Induction of apoptosis in human U87MG cells assessed as increase in total apoptotic cells at 2.2 uM after 72 hrs by annexin-V-FITC/propidium iodide staining based flow cytometric method relative to control; type: functional, U-87MG ATCC; outline: as §3
U-87 MG [6] = experiment: Induction of apoptosis in human U87MG cells assessed as increase in total apoptotic cells at 4.4 uM after 48 hrs by annexin-V-FITC/propidium iodide staining based flow cytometric method relative to control; type: functional, U-87MG ATCC; outline: as §3
U-87 MG [7] = experiment: Induction of apoptosis in human U87MG cells assessed as increase in total apoptotic cells at 4.4 uM after 24 hrs by annexin-V-FITC/propidium iodide staining based flow cytometric method relative to control; type: functional, U-87MG ATCC; outline: as §3
U-87 MG [8] = experiment: Cell cycle arrest in human U87MG cells assessed as increase in accumulation at G0/G1 phase at 4.4 uM after 12 hrs by propidium iodide staining based flow cytometric method relative to control; type: functional, U-87MG ATCC
U-87 MG [9] = experiment: Induction of apoptosis in human U87MG cells assessed as increase in total apoptotic cells at 2.2 uM after 48 hrs by annexin-V-FITC/propidium iodide staining based flow cytometric method relative to control; type: functional, U-87MG ATCC; outline: as §3
U-87 MG [10] = experiment: Cell cycle arrest in human U87MG cells assessed as accumulation at G2/M phase at 2.2 uM after 12 hrs by propidium iodide staining based flow cytometric method (reference value: 9.37%); type: functional, U-87MG ATCC
U-87 MG [11] = experiment: Cell cycle arrest in human U87MG cells assessed as accumulation at G2/M phase at 8.8 uM after 12 hrs by propidium iodide staining based flow cytometric method (reference value: 9.37%); type: functional, U-87MG ATCC
U-87 MG [12] = experiment: Cell cycle arrest in human U87MG cells assessed as increase in accumulation at G0/G1 phase at 8.8 uM after 12 hrs by propidium iodide staining based flow cytometric method relative to control; type: functional, U-87MG ATCC
U-87 MG [13] = experiment: Induction of apoptosis in human U87MG cells assessed as increase in total apoptotic cells at 4.4 uM after 72 hrs by annexin-V-FITC/propidium iodide staining based flow cytometric method relative to control; type: functional, U-87MG ATCC; outline: as §3
U-87 MG [14] = experiment: Cell cycle arrest in human U87MG cells assessed as accumulation at S phase at 8.8 uM after 12 hrs by propidium iodide staining based flow cytometric method (reference value: 32.49%); type: functional, U-87MG ATCC
U-87 MG [15] = experiment: Cell cycle arrest in human U87MG cells assessed as increase in accumulation at G0/G1 phase at 2.2 uM after 12 hrs by propidium iodide staining based flow cytometric method relative to control; type: functional, U-87MG ATCC
U-87 MG [16] = experiment: Cell cycle arrest in human U87MG cells assessed as accumulation at G2/M phase at 4.4 uM after 12 hrs by propidium iodide staining based flow cytometric method (reference value: 9.37%); type: functional, U-87MG ATCC
U-87 MG [17] = experiment: Cell cycle arrest in human U87MG cells assessed as accumulation at S phase at 2.2 uM after 12 hrs by propidium iodide staining based flow cytometric method (reference value: 32.49%); type: functional, U-87MG ATCC
U-87 MG [18] = experiment: Induction of apoptosis in human U87MG cells assessed as increase in total apoptotic cells at 10 uM after 24 hrs by annexin-V-FITC/propidium iodide staining based flow cytometric method relative to control; type: functional, U-87MG ATCC; outline: as §3
U-87 MG [19] = experiment: Cell cycle arrest in human U87MG cells assessed as increase in accumulation at G0/G1 phase at 0.8 uM after 12 hrs by propidium iodide staining based flow cytometric method relative to control; type: functional, U-87MG ATCC
U-87 MG [20] = experiment: Cell cycle arrest in human U87MG cells assessed as accumulation at S phase at 0.8 uM after 12 hrs by propidium iodide staining based flow cytometric method (reference value: 32.49%); type: functional, U-87MG ATCC
U-87 MG [21] = experiment: Induction of apoptosis in human U87MG cells assessed as increase in total apoptotic cells at 10 uM after 72 hrs by annexin-V-FITC/propidium iodide staining based flow cytometric method relative to control; type: functional, U-87MG ATCC; outline: as §3
U-87 MG [22] = experiment: Cell cycle arrest in human U87MG cells assessed as accumulation at G2/M phase at 0.8 uM after 12 hrs by propidium iodide staining based flow cytometric method (reference value: 9.37%); type: functional, U-87MG ATCC
U-87 MG [23] = experiment: Induction of apoptosis in human U87MG cells assessed as increase in total apoptotic cells at 10 uM after 48 hrs by annexin-V-FITC/propidium iodide staining based flow cytometric method relative to control; type: functional, U-87MG ATCC; outline: as §3

SMILES | Activity (Escherichia coli) | IC50 (U-251) | IC50 (U-87 MG [1]) | IC50 (C6) | Activity (Candida albicans) | Activity (Staphylococcus aureus) | IC50 [2] | other results
C=Cc1ccc(OC(=O)c2ccc(O)c(NC(C)=O)c2)cc1 | inactive | 9.7 µM | 10200 nM | 13.3 µM | inactive | inactive | 7300 nM | –
C=Cc1ccc(OC(=O)c2ccc(O)c(N)c2SC[C@@H](NC(C)=O)C(=O)O)cc1 | inactive | 4.3 µM | 2200 nM | 6.4 µM | inactive | inactive | 2400 nM | Activity (U-87 MG [3]): 16.76%; Activity (U-87 MG [4]): 0.96%; Activity (U-87 MG [5]): 58.32%; Activity (U-87 MG [6]): 61.16%; Activity (U-87 MG [7]): 3.36%; Activity (U-87 MG [8]): 16.18%; Activity (U-87 MG [9]): 20.59%; Activity (U-87 MG [10]): 8.92%; Activity (U-87 MG [11]): 7.53%; Activity (U-87 MG [12]): 20.56%; Activity (U-87 MG [13]): 93%; Activity (U-87 MG [14]): 13.77%; Activity (U-87 MG [15]): 5.71%; Activity (U-87 MG [16]): 8.92%; Activity (U-87 MG [17]): 27.23%
C=Cc1ccc(O[C@H]2O[C@H](CO)[C@H](O)[C@H](O)[C@H]2O)cc1 | inactive | – | – | – | inactive | inactive | – | –
O=C1Oc2ccc(cc2)[C@H](O)CNc2cc1ccc2O | inactive | – | – | – | inactive | inactive | – | –
C=Cc1ccc(OC(=O)c2ccc(O)cc2)cc1 | inactive | – | – | – | inactive | inactive | – | –
C=Cc1ccc(O)cc1 | inactive | – | – | – | inactive | inactive | – | –
C=Cc1ccc(OC(=O)c2ccc(O)c(N)c2S)cc1 | inactive | – | – | – | inactive | inactive | – | –
COc1cccc2c1C(=O)c1c(O)c3c(c(O)c1C2=O)C[C@@](O)(C(=O)CO)C[C@@H]3O[C@H]1C[C@H](N)[C@H](O)[C@H](C)O1 [DOXORUBICIN] | – | 3.3 µM | 400 nM | 0.5 µM | – | – | 1900 nM | Activity (U-87 MG [18]): 3.17%; Activity (U-87 MG [19]): 24.74%; Activity (U-87 MG [20]): 10.84%; Activity (U-87 MG [21]): 26.87%; Activity (U-87 MG [22]): 6.28%; Activity (U-87 MG [23]): 10.42%
C=Cc1ccc(OC(=O)c2ccc(O)c(N)c2)cc1 | inactive | – | – | – | inactive | inactive | – | –
